One experiment concerns HT-29. As to the kind of experiment: Cytotoxicity against human HT 29 cells. It is filed as functional, cell-based. An outline of the steps: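 HT-29 human colon adenocarcinoma cells were obtained from the American Type Culture Collection. The value is reported as an ED50.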
For the next experiment, the system named is P388. As to the kind of experiment: Cytotoxicity against mouse P388 cells. Type of experiment: functional. The note with it: for EC50: read-out: ED50 (the source's name). An outline of the steps:
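P-388 mouse lymphocytic leukemia cells were provided by an academic laboratory at the University of Illinois at Chicago. Activity is expressed as an ED50.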

Among the data in ChEMBL document CHEMBL1158074, “Cytotoxic constituents from the formosan soft coral Clavularia inflata var. luzoniana” (J Nat Prod, 2006) are EC50 and Activity values, retold here.

≈ marks a conversion by molar mass, not a printed value. Calls of active or inactive are those of the source. No cut-off for these calls is given here.

Turning to `C=C1[C@@H]2[C@@H](OC(C)=O)OC=C([C@H](OC(C)=O)[C@@H](C=C(C)C)OC(C)=O)[C@H]2CC/C(C)=C/[C@H](OC(=O)c2ccccc2)[C@H]1O`, the EC50 in the experiment with HT-29 (read-out: ED50 (the source's name)) was found to be 1.2 µg/mL (≈ 2.01 µM); in the experiment on P388, 0.5 µg/mL (≈ 0.838 µM).
As for `CC(=O)C(O)C[C@@H]1[C@@H]([C@@H]2[C@H]3CC[C@@]23C)C1(C)C` (stereo partly specified), the outcome with HT-29 and in the experiment with P388 was inactive.
Take `CC1(C)[C@@H]2[C@@H]3[C@H](C[C@@H](O)[C@@]3(C)O)[C@@](C)(O)CC[C@@H]21`: the outcome in the experiment on HT-29 and with P388 was inactive.
`C=C1CC[C@H]2[C@@H]([C@@H]3[C@@H]1C[C@@H](O)[C@@]3(C)O)C2(C)C`: the outcome in the experiment with HT-29 and in the experiment on P388 was inactive.
As for `C=C1CC/C=C(\C)C/C=C2/[C@H](C(C)C)[C@@H](O)C[C@@]2(C)CC1=O`, the result in the experiment with HT-29 was inactive. Besides, the EC50 with P388 turned out to be 1.5 µg/mL (≈ 4.96 µM).
As to `C=C1CC/C=C(\C)C/C=C2/[C@H](C(C)C)CC[C@@]2(C)CC1=O`, the results for the EC50 with HT-29 (read-out: EC50) and with P388 were 2.8 µg/mL (≈ 9.77 µM) and 0.6 µg/mL (≈ 2.09 µM), respectively.
Consider `C=C1CC[C@H]2[C@@H]([C@H]3C(C)=CC[C@@]13OO)C2(C)C`, for which the outcome in the experiment with HT-29 and in the experiment with P388 was inactive.
As for `C=C1CC/C=C(\C)C/C=C2/[C@H](C(C)C)CC[C@@]2(C)C[C@@H]1O`, in the experiment with HT-29, the outcome was inactive. The EC50 with P388 stood at 3.6 µg/mL (≈ 12.5 µM).
